Laboratory results published in ChEMBL document CHEMBL2034831, “Quinazoline-tyrphostin as a new class of antitumor agents, molecular properties prediction, synthesis and biological testing” (Eur J Med Chem, 2012).

Legend:
Assay type in all cases: functional, cell-based
MCF7 = experiment: Cytotoxicity against human MCF7 cells after 3 days by MTT assay; details: MCF7, 72 h
Method in brief: (§1)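 Cells kept in RPMI-1640 with 10% calf serum. Exponentially growing cells seeded at 4 × 10⁴ cells/mL, then medium replaced with fresh medium holding test compound (controls got solvent only). After incubation, MTT added for a further 4 h at 37 °C and formazan dissolved in DMSO. Read by OD. %inhibition = (OD control − OD test)/OD control × 100. Compounds giving ≥70% inhibition in a one-dose prescreen were serially diluted (0.06–0.002 range) for IC50.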

HepG2 = experiment: Cytotoxicity against human HepG2 cells after 3 days by MTT assay; details: HepG2, 72 h; method in brief: as §1
HeLa = experiment: Cytotoxicity against human HeLa cells after 3 days by MTT assay; details: 72 h; method in brief: as §1

| SMILES | IC50 (MCF7) | IC50 (HepG2) | IC50 (HeLa) |
| --- | --- | --- | --- |
| Cc1ccc2nc(C)n(NC(=O)c3sc(=S)n(Cc4ccccc4)c3N)c(=O)c2c1 | 10 µM | 32 µM | 26 µM |
| Cc1ccc2nc(C)n(NC(=O)/C(C#N)=N/Nc3ccccc3)c(=O)c2c1 | 19 µM | 12 µM | 79 µM |
| Cc1ccc2nc(C)n(NC(=O)/C(C#N)=C/c3ccc(O)cc3)c(=O)c2c1 | 14 µM | 13 µM | 13 µM |
| Cc1ccc2nc(C)n(NC(=O)CC#N)c(=O)c2c1 | 40 µM | 55 µM | 30 µM |
| CCOC(=O)c1c(N)sc(C(=O)Nn2c(C)nc3ccc(C)cc3c2=O)c1N | 16 µM | 22 µM | 23 µM |
| Cc1ccc2nc(C)n(-n3c(O)cc(N)c(C#N)c3=O)c(=O)c2c1 | 26 µM | 41 µM | 45 µM |
| Cc1ccc2nc(C)n(NC(=O)/C(C#N)=C/c3ccc(O)c(O)c3)c(=O)c2c1 | 8 µM | 8 µM | 8 µM |
| Cc1ccc2nc(C)n(-n3c(N)c(C#N)c(-c4ccccc4)c(C#N)c3=O)c(=O)c2c1 | 8 µM | 10 µM | 5 µM |
| Cc1ccc2nc(C)n(NC(=O)c3sc(N)c(C#N)c3N)c(=O)c2c1 | 10 µM | 15 µM | 15 µM |
| Cc1ccc2nc(C)n(NC(=O)c3sc(=S)n(-c4ccccc4)c3N)c(=O)c2c1 | 13 µM | 27 µM | 35 µM |
| Cc1ccc2nc(C)n(NC(=O)/C(C#N)=C/c3ccc(Cl)cc3)c(=O)c2c1 | 12 µM | 9 µM | 12 µM |
| Cc1ccc2nc(C)n(NC(=O)/C(C#N)=C/c3ccccc3)c(=O)c2c1 | 9 µM | 14 µM | 13 µM |
| Cc1ccc2nc(C)n(NC(=O)/C(C#N)=N/Nc3ccc(S(N)(=O)=O)cc3)c(=O)c2c1 | 9 µM | 9 µM | 12 µM |
| Cc1ccc(/C=C(\C#N)C(=O)Nn2c(C)nc3ccc(C)cc3c2=O)cc1 | 10 µM | 12 µM | 9 µM |
| CCOC(=O)c1c(-c2ccccc2)c(C#N)c(=O)n(-n2c(C)nc3ccc(C)cc3c2=O)c1N | 17 µM | 52 µM | 21 µM |
| COc1cccc2c1C(=O)c1c(O)c3c(c(O)c1C2=O)C[C@@](O)(C(=O)CO)C[C@@H]3O[C@H]1C[C@H](N)[C@H](O)[C@H](C)O1 [DOXORUBICIN] |  | 9 µM | 8 µM |
| Cc1ccc2nc(C)n(NC(=O)c3sc4c(c3N)CCCC4)c(=O)c2c1 | 18 µM | 22 µM | 31 µM |
| Cc1ccc2nc(C)n(NC(=O)c3cc4ccccc4oc3=N)c(=O)c2c1 | 17 µM | 23 µM | 38 µM |
| Cc1ccc2nc(C)n(NC(=O)/C(C#N)=C/c3cccc(O)c3)c(=O)c2c1 | 15 µM | 14 µM | 14 µM |
| Cc1ccc2nc(C)n(NC(=O)/C(C#N)=C/c3ccc([N+](=O)[O-])cc3)c(=O)c2c1 | 12 µM | 10 µM | 15 µM |
| Cc1ccc2nc(C)n(-n3c(N)cc(N)c(C#N)c3=O)c(=O)c2c1 | 10 µM | 17 µM | 15 µM |
